In ChEMBL document CHEMBL1134624, “Potent and selective ET-A antagonists. 1. Syntheses and structure-activity relationships of N-(6-(2-(aryloxy)ethoxy)-4-pyrimidinyl)sulfonamide derivatives” (J Med Chem, 2001):

Tests used:
Endothelin-1 receptor = molecular target: T1, Endothelin-1 receptor (Sus scrofa, UniProt Q29010); experiment: In vitro inhibition of [125I]ET1 binding to Endothelin A receptor in porcine aortic membrane from endothelial cells; assay type: cell membranes; conditions: in the assay text read “with endothelium removed” for “from endothelial cells”
T1 sequence (Q29010 whole entry): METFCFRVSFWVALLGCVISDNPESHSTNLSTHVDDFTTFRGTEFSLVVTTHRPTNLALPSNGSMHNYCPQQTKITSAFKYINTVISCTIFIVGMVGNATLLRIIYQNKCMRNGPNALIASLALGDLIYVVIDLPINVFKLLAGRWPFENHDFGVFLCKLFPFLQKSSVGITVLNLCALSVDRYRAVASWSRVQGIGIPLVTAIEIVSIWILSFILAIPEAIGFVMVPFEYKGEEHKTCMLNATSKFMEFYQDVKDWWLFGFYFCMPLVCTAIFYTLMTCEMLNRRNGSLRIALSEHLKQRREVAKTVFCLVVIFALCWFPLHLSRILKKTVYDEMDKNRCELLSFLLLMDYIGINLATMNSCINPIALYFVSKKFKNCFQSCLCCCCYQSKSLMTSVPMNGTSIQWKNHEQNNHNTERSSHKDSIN
In short: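 Endothelium-free porcine aorta homogenized in 10 mM MOPS (pH 7.4) with 20% sucrose. Membranes spun 1000g 15 min, then supernatant 90000g 45 min, and resuspended in 5 mM HEPES-Tris. Incubated with 20 pM final 125I-ET-1 and graded compound concentrations in 50 mM Tris-HCl pH 7.4, 0.1% BSA, protease inhibitors, EDTA, 2 h at 25 °C. Filtered, washed, gamma-counted.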

[1] = molecular target: T2, Endothelin receptor type B (Homo sapiens, UniProt P24530); experiment: In vitro for specific binding of [125I]ET1 to GHcell expressed in Endothelin B receptor
T2 sequence (P24530 whole entry): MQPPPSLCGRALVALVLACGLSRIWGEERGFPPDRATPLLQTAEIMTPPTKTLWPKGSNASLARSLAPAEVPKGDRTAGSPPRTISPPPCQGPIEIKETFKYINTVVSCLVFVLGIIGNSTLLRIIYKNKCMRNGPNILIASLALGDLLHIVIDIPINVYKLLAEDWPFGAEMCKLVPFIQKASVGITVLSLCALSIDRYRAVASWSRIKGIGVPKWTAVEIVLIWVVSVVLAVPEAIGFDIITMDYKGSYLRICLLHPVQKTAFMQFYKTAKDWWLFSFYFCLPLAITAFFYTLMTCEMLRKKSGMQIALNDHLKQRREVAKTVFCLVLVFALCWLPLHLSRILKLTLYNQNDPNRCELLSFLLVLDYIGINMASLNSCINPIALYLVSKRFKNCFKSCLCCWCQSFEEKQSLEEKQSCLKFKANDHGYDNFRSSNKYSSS

| SMILES | IC50 (Endothelin-1 receptor) [nM] | IC50 [1] [nM] |
| --- | --- | --- |
| COc1ccccc1Oc1c(NS(=O)(=O)c2ccc(C(C)(C)C)cc2)ncnc1OCCOc1ncc(SC)cn1 | 0.37 | – |
| CCC(C)(C)c1ccc(S(=O)(=O)Nc2ncnc(OCCOc3ncc(Br)cn3)c2-c2ccc(C)cc2)cc1 | < 0.001 | – |
| Cc1ccc(-c2c(NS(=O)(=O)c3cccs3)ncnc2OCCOc2ncc(Br)cn2)cc1 | 3.1 | – |
| COc1cccc(Oc2c(NCCOc3ncccn3)ncnc2NS(=O)(=O)c2ccc(C(C)(C)C)cc2)c1 | 6.2 | – |
| CSc1cnc(OCCOc2ncnc(NS(=O)(=O)c3ccc(C(C)(C)C)cc3)c2-c2ccc3ccccc3c2)nc1 | 0.29 | – |
| Cc1ccc(-c2c(NS(=O)(=O)c3ccc(C(C)(C)C)cc3)ncnc2OCCOc2ncc(Cl)cn2)cc1 [listing 1 of 2 here] | < 0.001 | – |
| Cc1ccc(-c2c(NS(=O)(=O)c3ccc(C(C)(C)C)cc3)ncnc2OCCOc2ncc(-c3ccccn3)cn2)cc1 | 0.036 | – |
| COCCOc1ncnc(NS(=O)(=O)c2ccc(C(C)(C)C)cc2)c1Oc1cccc(OC)c1 | 92 | – |
| Cc1ccc(-c2c(NS(=O)(=O)c3ccc(I)cc3)ncnc2OCCOc2ncc(Br)cn2)cc1 | 1 | – |
| COc1ccc(-c2c(NS(=O)(=O)c3ccc(C(C)(C)C)cc3)ncnc2OCCOc2ncc(SC)cn2)cc1 | < 0.001 | – |
| Cc1ccc(-c2c(NS(=O)(=O)c3ccc(C(C)(C)C)cc3)ncnc2OCCOc2ncc(-c3ccco3)cn2)cc1 [listing 1 of 2 here] | – | 7 |
| Cc1ccc(-c2c(NS(=O)(=O)c3ccc(-c4ccccn4)s3)ncnc2OCCOc2ncc(Br)cn2)cc1 | 3.4 | – |
| Cc1ccc(-c2c(NS(=O)(=O)c3ccc(C(F)(F)F)cc3)ncnc2OCCOc2ncc(Br)cn2)cc1 | 1.4 | – |
| CSc1cnc(OCCOc2ncnc(NS(=O)(=O)c3ccc(C(C)(C)C)cc3)c2-c2ccc(C)cc2)nc1 [listing 1 of 2 here] | < 0.001 | – |
| COc1cccc(Oc2c(NS(=O)(=O)c3ccc(C(C)(C)C)cc3)ncnc2OCCOc2ccc3ccccc3n2)c1 | 15.2 | – |
| CSc1cnc(OCCOc2ncnc(NS(=O)(=O)c3ccc(C(C)(C)C)cc3)c2-c2ccc(Cl)cc2)nc1 | < 0.001 | – |
| COc1cccc(Oc2c(NS(=O)(=O)c3ccc(C(C)(C)C)cc3)ncnc2OCCOc2ccccc2)c1 | 65 | – |
| COc1cnc(OCCOc2ncnc(NS(=O)(=O)c3ccc(C(C)(C)C)cc3)c2Oc2cccc(OC)c2)nc1 | 0.015 | – |
| COc1cccc(Oc2c(NS(=O)(=O)c3ccc(C(C)(C)C)cc3)ncnc2OCCOc2ccccn2)c1 | 8.8 | – |
| COc1cccc(Oc2c(NS(=O)(=O)c3ccc(C(C)(C)C)cc3)ncnc2OCCNc2ncccn2)c1 | > 100 | – |
| CSc1cnc(OCCOc2ncnc(NS(=O)(=O)c3ccc(C(C)(C)C)cc3)c2-c2ccc(C(C)C)cc2)nc1 | 1.2 | – |
| Cc1ccc(-c2c(NS(=O)(=O)c3ccc(C(C)(C)C)cc3)ncnc2OCCOc2ncc(-c3ccco3)cn2)cc1 [listing 2 of 2 here] | < 0.001 | – |

| SMILES | IC50 (Endothelin-1 receptor) [nM] | IC50 [1] [nM] |
| --- | --- | --- |
| COc1cccc(Oc2c(NS(=O)(=O)c3ccc(C(C)(C)C)cc3)ncnc2OCCOc2ncc(Cl)cn2)c1 | 0.059 | – |
| CSc1cnc(OCCOc2ncnc(NS(=O)(=O)c3ccc(C(C)(C)C)cc3)c2-c2ccc(C)s2)nc1 | 0.16 | – |
| Cc1ccc(-c2c(NS(=O)(=O)c3ccc(C(C)(C)C)cc3)ncnc2OCCOc2ncc(Br)cn2)cc1 [listing 1 of 2 here] | < 0.001 | – |
| COc1cccc(Oc2c(NS(=O)(=O)c3ccc(C(C)(C)C)cc3)ncnc2OCCOc2cnc3ccccc3n2)c1 | 45.4 | – |
| COc1cccc(Oc2c(NS(=O)(=O)c3ccc(C(C)(C)C)cc3)ncnc2SCCOc2ncccn2)c1 | 25.8 | – |
| Cc1ccc(-c2c(NS(=O)(=O)c3ccc(Br)cc3)ncnc2OCCOc2ncc(Br)cn2)cc1 | 2.8 | – |
| COc1ccc(-c2c(NS(=O)(=O)c3ccc(C(C)(C)C)cc3)ncnc2OCCOc2ncc(SC)cn2)cc1OC | 0.0085 | – |
| COc1cnc(OCCOc2ncnc(NS(=O)(=O)c3ccc(C(C)(C)C)cc3)c2-c2ccc(C)cc2)nc1 [listing 1 of 2 here] | – | 240 |
| COc1cccc(Oc2c(NS(=O)(=O)c3ccc(C(C)(C)C)cc3)ncnc2OCCOc2nccc(OC)n2)c1 | > 100 | – |
| COc1cccc(Oc2c(NS(=O)(=O)c3ccc(C(C)(C)C)cc3)ncnc2OCCCOc2ncc(C)cn2)c1 | 93.5 | – |
| CSc1cnc(OCCOc2ncnc(NS(=O)(=O)c3ccc(C(C)(C)C)cc3)c2-c2ccco2)nc1 | 2.9 | – |
| COc1cccc(Oc2c(NS(=O)(=O)c3ccc(C(C)(C)C)cc3)ncnc2OCCOc2ncc(Br)cn2)c1 | 0.051 | – |
| Cc1ccc(-c2c(NS(=O)(=O)c3ccc(C(C)(C)C)cc3)ncnc2OCCOc2ncc(-c3cccs3)cn2)cc1 [listing 1 of 2 here] | < 0.001 | – |
| Cc1ccc(-c2c(NS(=O)(=O)c3ccc(C(C)C)cc3)ncnc2OCCOc2ncc(Br)cn2)cc1 | 0.16 | – |
| COc1ccc(S(=O)(=O)Nc2ncnc(OCCOc3ncc(Br)cn3)c2-c2ccc(C)cc2)cc1 | 0.76 | – |
| CSc1cnc(OCCOc2ncnc(NS(=O)(=O)c3ccc(C(C)(C)C)cc3)c2-c2ccncc2)nc1 | 9.9 | – |
| COc1cccc(Oc2c(NS(=O)(=O)c3ccc(C(C)(C)C)cc3)ncnc2OCCOc2nccs2)c1 | 12 | – |
| CCc1ccc(-c2c(NS(=O)(=O)c3ccc(C(C)(C)C)cc3)ncnc2OCCOc2ncc(SC)cn2)cc1 | 0.013 | – |
| COc1cccc(Oc2c(NS(=O)(=O)c3ccc(C(C)(C)C)cc3)ncnc2OCCCc2ncccn2)c1 | > 100 | – |
| COc1cccc(Oc2c(NS(=O)(=O)c3ccc(C(C)(C)C)cc3)ncnc2OCCOc2ncc(C)cn2)c1 | 0.86 | – |
| Cc1ccc(-c2c(NS(=O)(=O)c3ccc(C(C)(C)C)cc3)ncnc2OCCOc2ncc(Br)cn2)cc1 [listing 2 of 2 here] | – | 38 |
| CSc1cnc(OCCOc2ncnc(NS(=O)(=O)c3ccc(C(C)(C)C)cc3)c2-c2ccc(C)cc2)nc1 [listing 2 of 2 here] | – | 220 |

| SMILES | IC50 (Endothelin-1 receptor) [nM] | IC50 [1] [nM] |
| --- | --- | --- |
| CSc1cnc(OCCOc2ncnc(NS(=O)(=O)c3ccc(C(C)(C)C)cc3)c2-c2ccc3c(c2)OCO3)nc1 | 0.0011 | – |
| COc1cccc(Oc2c(NS(=O)(=O)c3ccc(C(C)(C)C)cc3)ncnc2OCCOc2nccc3ccccc23)c1 | > 100 | – |
| CSc1cnc(OCCOc2ncnc(NS(=O)(=O)c3ccc(C(C)(C)C)cc3)c2-c2ccc(C(F)(F)F)cc2)nc1 | 0.0017 | – |
| COc1ccccc1Sc1c(NS(=O)(=O)c2ccc(C(C)(C)C)cc2)ncnc1OCCOc1ncc(Br)cn1 | 0.018 | – |
| COc1ccccc1Oc1c(NS(=O)(=O)c2ccc(C(C)(C)C)cc2)ncnc1OCCOc1ncc(Br)cn1 | 0.0039 | – |
| CSc1cnc(OCCOc2ncnc(NS(=O)(=O)c3ccc(C(C)(C)C)cc3)c2-c2cccs2)nc1 | 0.89 | – |
| COc1cccc(Oc2c(NS(=O)(=O)c3ccc(C(C)(C)C)cc3)ncnc2OCCOc2ccncn2)c1 | 1.2 | – |
| COc1cccc(Oc2c(NS(=O)(=O)c3ccc(C(C)(C)C)cc3)ncnc2OCCOc2nccc(C)n2)c1 | 39.4 | – |
| Cc1ccc(-c2c(NS(=O)(=O)c3ccc(C(C)(C)C)cc3)ncnc2OCCOc2ncc(-c3cccs3)cn2)cc1 [listing 2 of 2 here] | – | 3.8 |
| Cc1ccc(-c2c(NS(=O)(=O)c3ccc(C(C)(C)C)cc3)ncnc2OCCOc2ncccn2)cc1 | 0.11 | – |
| Cc1ccc(-c2c(NS(=O)(=O)c3ccc(C(C)(C)C)cc3)ncnc2OCCO)cc1 | > 100 | – |
| COc1cnc(OCCOc2ncnc(NS(=O)(=O)c3ccc(C(C)(C)C)cc3)c2-c2ccc(C)cc2)nc1 [listing 2 of 2 here] | 0.0017 | – |
| Cc1ccc(-c2c(NS(=O)(=O)c3ccc(C(C)(C)C)cc3)ncnc2OCCOc2ncc(Cl)cn2)cc1 [listing 2 of 2 here] | – | 28 |
| COc1cccc(Oc2c(NS(=O)(=O)c3ccc(C(C)(C)C)cc3)ncnc2OCCOc2cccnn2)c1 | 51.4 | – |
| COc1cccc(Oc2c(NS(=O)(=O)c3ccc(C(C)(C)C)cc3)ncnc2OCCOc2ncccn2)c1 | 1.9 | – |
| Cc1ccc(-c2c(NS(=O)(=O)c3ccc(C(C)(C)C)cc3)ncnc2OCCOc2ncc(-c3ccsc3)cn2)cc1 | < 0.001 | – |
| COc1cccc(Oc2c(NS(=O)(=O)c3ccc(C(C)(C)C)cc3)ncnc2OCCOCc2ccccc2)c1 | 170 | – |
| COc1ccc(S(=O)(=O)Nc2ncnc(OCCOc3ncc(Br)cn3)c2-c2ccc(C)cc2)cc1OC | 0.64 | – |
| Cc1ccc(-c2c(NS(=O)(=O)c3cccc4ccccc34)ncnc2OCCOc2ncc(Br)cn2)cc1 | 22 | – |
| COc1cccc(Oc2c(NS(=O)(=O)c3ccc(C(C)(C)C)cc3)ncnc2OCCOc2cnccn2)c1 | 24.5 | – |
| COc1cccc(-c2c(NS(=O)(=O)c3ccc(C(C)(C)C)cc3)ncnc2OCCOc2ncc(SC)cn2)c1 | 0.028 | – |
| Cc1ccc(-c2c(NS(=O)(=O)c3ccc4ccccc4c3)ncnc2OCCOc2ncc(Br)cn2)cc1 | 1 | – |
